Screening results deposited in PubChem by The Scripps Research Institute Molecular Screening Center.
Sampled rows, rich in hits. Any-hit rate of the full collection: about 2.3%.
TAAR1 ag = agonists of human TAAR1; CHO RD-HGA16 TAAR1, Fluo-8 calcium fluorescence; vehicle wells 0%, saturating PEA agonist 100%; hit rate 0.99% among 360,000; Q96RJ0; AID 624467; activation, % at 3 µM;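 active = activation above the mean activation of all test compounds in the run plus 3 SD, cut at about 38% in these data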
Target sequence (Q96RJ0 whole entry, looked up): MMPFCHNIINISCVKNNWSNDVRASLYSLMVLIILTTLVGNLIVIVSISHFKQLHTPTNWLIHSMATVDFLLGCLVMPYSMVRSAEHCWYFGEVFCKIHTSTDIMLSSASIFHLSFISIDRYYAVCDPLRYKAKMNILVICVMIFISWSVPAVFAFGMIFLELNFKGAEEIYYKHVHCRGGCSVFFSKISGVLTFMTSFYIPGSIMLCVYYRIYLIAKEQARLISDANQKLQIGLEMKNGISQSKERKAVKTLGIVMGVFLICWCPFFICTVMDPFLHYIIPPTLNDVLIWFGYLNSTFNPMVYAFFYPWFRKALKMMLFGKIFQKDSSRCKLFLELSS
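System: CHO-derived RD-HGA16 cells with stable Gα16 and human TAAR1. Times: 17-24 h plating, Fluo-8 75 min 37 °C, 30 min RT. Measured by: calcium-sensitive Fluo-8 signal, excitation 470-495, emission 515-575 nm. Read-out basis: % activation relative to PEA EC100 response. Control set: DMSO and PEA EC100. Repeats: no replicates (n 1).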
OXTR potentiate = potentiates the human oxytocin receptor response | hit rate 0.061% among 320,000 | activation, % at 3 µM | P30559 | CHO-OTR cells, Fluo-8 calcium fluorescence, potentiator mode; 0% = oxytocin EC15, 100% = EC100;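 active = activation above that plate's cutoff, the mean activation of tested compounds plus 3 SD, cut at about 6.6% in these data, passing the limit was not always enough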
Target sequence (P30559 whole entry, looked up): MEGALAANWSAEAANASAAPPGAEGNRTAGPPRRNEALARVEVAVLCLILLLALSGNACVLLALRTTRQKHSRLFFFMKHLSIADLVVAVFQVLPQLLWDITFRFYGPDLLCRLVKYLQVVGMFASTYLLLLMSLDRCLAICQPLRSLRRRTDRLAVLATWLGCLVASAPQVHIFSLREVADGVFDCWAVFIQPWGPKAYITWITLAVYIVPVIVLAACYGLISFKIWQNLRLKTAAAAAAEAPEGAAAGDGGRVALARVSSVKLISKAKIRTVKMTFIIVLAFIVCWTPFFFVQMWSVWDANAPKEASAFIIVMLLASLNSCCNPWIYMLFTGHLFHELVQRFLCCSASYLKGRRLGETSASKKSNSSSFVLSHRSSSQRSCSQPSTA
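assay system = CHO-OTR cells, human receptor | schedule = compound 6 min at room temperature before oxytocin, 100 s read | detection = Fluo-8 intracellular calcium fluorescence, ex 470-495, em 515-575 nm | evaluation = normalized max/min fluorescence ratio, % activation | control set = EC15 oxytocin alone as 0%, 75 nM oxytocin (EC100) as 100%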
TAAR1 antagonist = human TAAR1 antagonism; CHO RD-HGA16 TAAR1, Fluo-8 calcium fluorescence, antagonist; hit rate 1.5% among 360,000; inhibition, % at 3 µM; Q96RJ0;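 active = inhibition above a per-plate cutoff, the mean inhibition of test compounds on that plate plus 3 SD, cut at about 49% in these data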
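Test system: hTAAR1-expressing CHO RD-HGA16 cells, Gα16-coupled; Probe or stimulus: EC80 β-phenethylamine stimulus; Compound dosing: single nominal final test compound concentration of 3 µM; Timing: 140 s kinetic read after compound, 140 s after agonist; Signal: Fluo-8 calcium-sensitive fluorescence; Measure: % inhibition of agonist calcium response; Controls: DMSO and EC80 PEA controls.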
OXTR agonist = human OXTR agonism | P30559 | CHO-OTR cells, Fluo-8 calcium fluorescence; normalized: DMSO 0%, oxytocin 100% | activation, % at 3 µM | hit rate 0.32% among 320,000 | AID 2435;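 active = activation above the mean of all tested compounds plus 3 SD, cutoff set per screening run, cut at about 20% in these data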;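 note: peak over basal fluorescence ratio from a 100 s FLIPR kinetic read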
V1aR counter = activates human V1a receptor in oxytocin agonist counter-screen. CHO-V1R cells, Fluo-8 calcium fluorescence, agonist mode; 0% DMSO, 100% 3 nM vasopressin. hit rate 0.25% among 320,000. P37288. activation, % at 3 µM. AID 2797;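 active = activation above the mean activation of all tested compounds plus 3 SD, per screening run, cut at about 20% in these data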;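 note: signal is peak over basal fluorescence ratio across a 100 second FLIPR read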
nonsel antag count = counter-screen for TAAR1 antagonists: nonselective antagonists. AID 651780. inhibition, % at 3 µM. hit rate 77% among 2,400. counterscreen cell line, calcium fluorescence, antagonist mode. shares compounds with TAAR1 antagonist; in the data active = inhibition above about 22%;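 note: CHO-Ga16 host cells stimulated with ATP at an EC80 level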
TAAR1 ant conf = confirmation of human TAAR1 antagonists. shares compounds with TAAR1 antagonist. TAAR1-expressing cells, fluorescence antagonist read-out. inhibition, % at 3 µM. hit rate 40% among 2,400. AID 651785; in the data active = inhibition above about 49%;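 note: CHO-Ga16 host cells challenged with agonist PEA near its EC80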
Ga16 ag counter = nonselective Ga16 agonism, counter-screen. shares compounds with TAAR1 antagonist. Ga16-expressing cells, calcium fluorescence, agonist counterscreen. activation, % at 3 µM. hit rate 18% among 2,400; in the data active = activation above about 12%
TAAR1 ag count = activates human TAAR1 in antagonist counter-screen; hit rate 2% among 2,400; hTAAR1 cell line, fluorescence activation, agonist mode; activation, % at 3 µM; shares compounds with TAAR1 antagonist; in the data active = activation above about 37%;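 note: CHO cells stably expressing TAAR1 with calcium dye readout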
Large screens that a line does not name were inactive (follow-up assays come after a bar, where shown).

COc1ccc(NC(=O)c2cc(-c3ccc(F)cc3OC)n[nH]2)c(OC)c1	TAAR1 antagonist 66 (no result: OXTR potentiate, OXTR agonist, V1aR counter) | nonsel antag count 32 | TAAR1 ant conf inactive | Ga16 ag counter inactive | TAAR1 ag count inactive
COC(=O)[C@]12C[C@H](CC(=O)NCC34CC5CC(CC(C5)C3)C4)C(=O)N(CCC3=CCCCC3)C1=C[C@H](C(C)(C)C)O[C@@H]2C	none (no result: OXTR potentiate, OXTR agonist, V1aR counter)
COc1ccc(/C=N/NC(=O)c2ccccc2OCc2ccccc2)c(OC)c1	TAAR1 antagonist 49 | nonsel antag count inactive | TAAR1 ant conf inactive | Ga16 ag counter inactive | TAAR1 ag count inactive
COC(=O)CC1C(=O)NCCN1C(=O)c1c(F)cccc1F (stereo not drawn)	none
COc1cc2oc3ccc(C#Cc4ccc(N)cc4)cc3c(=O)c2cc1OC	TAAR1 antagonist 56 | nonsel antag count 25 | TAAR1 ant conf inactive | Ga16 ag counter inactive | TAAR1 ag count inactive
COCCCNCCCOc1ccc(C(C)(C)c2ccccc2)cc1	none
COc1cccc(N2CCN(CC(=O)C34CC5CC(CC(C5)C3)C4)CC2)c1	none
COc1ccc(C2CC(=O)C(c3ccccc3C)=CN2Cc2ccccc2)cc1 (stereo not drawn)	TAAR1 antagonist 56 (no result: OXTR potentiate, OXTR agonist, V1aR counter) | nonsel antag count inactive | TAAR1 ant conf inactive | Ga16 ag counter inactive | TAAR1 ag count inactive
CC(C)(C)C(=O)Cn1nc(Cl)nc1Cl	none
O=C(NCc1ccccc1C(F)(F)F)c1cccc2c1C(=O)c1ccc(N3CCC(N4CCCCC4)CC3)cc1S2(=O)=O	none (no result: OXTR potentiate, OXTR agonist, V1aR counter)
O=C(Nc1ccccc1)Nc1ccc(Cl)nc1Cl	none
O=C(NCCCN1CCOCC1)c1ccccc1N1C(=O)[C@@H]2Cc3c([nH]c4ccccc34)C(c3cccc(Cl)c3)N2C1=O (stereo partly drawn)	TAAR1 antagonist 71 | nonsel antag count 47 | TAAR1 ant conf 70 | Ga16 ag counter 23 | TAAR1 ag count inactive
C=CCOc1ccc(/C=C/C(=O)OCC(=O)NCc2cccs2)cc1	TAAR1 antagonist 52 | nonsel antag count 29 | TAAR1 ant conf inactive | Ga16 ag counter inactive | TAAR1 ag count inactive
O=C(c1cnn2c(C(F)(F)F)cc(-c3cccs3)nc12)N1CCN(Cc2ccccc2)CC1	TAAR1 antagonist 59 | nonsel antag count inactive | TAAR1 ant conf inactive | Ga16 ag counter inactive | TAAR1 ag count inactive
COc1ccc(-c2ccc(/C=N/N3C(=O)C4C5C=CC(C6CC56)C4C3=O)o2)c([N+](=O)[O-])c1 (stereo not drawn)	TAAR1 antagonist 56.2 | nonsel antag count 30.8 | TAAR1 ant conf 51.8 | Ga16 ag counter inactive | TAAR1 ag count inactive
Cc1ccc2c(c1)N(CCCC(=O)Nc1cccc(C(F)(F)F)c1)C(=O)CO2	none
COc1cccc(CNC(=O)N2CCN(c3ccccc3Cl)CC2)c1	TAAR1 antagonist 49.4 | nonsel antag count 21.8 | TAAR1 ant conf inactive | Ga16 ag counter inactive | TAAR1 ag count inactive
CCCCNc1ccc2c(c1)OC[C@@H](CC(C)C)NS2(=O)=O	none (no result: OXTR potentiate, OXTR agonist, V1aR counter)
CNC(=S)N/N=C/c1cc(C)n(-c2ccc(Cl)c(Cl)c2)c1C	TAAR1 antagonist 70 | nonsel antag count 28 | TAAR1 ant conf 62 | Ga16 ag counter 30 | TAAR1 ag count 59
CC[n+]1c(/C=C/N(C)c2ccccc2)oc2ccc(Cl)cc21	none
O=C1c2ccccc2S(=O)(=O)N1CCOc1ccccc1	none
CN1CCCCC(NC(=O)c2ccccc2)C1=O (stereo not drawn)	none (no result: OXTR potentiate, OXTR agonist, V1aR counter)
Cc1cccc(COCC(CC(C)C)N2CCN(C(=O)c3ccc(C(C)(C)C)cc3)CCC2=O)c1 (stereo not drawn)	TAAR1 antagonist 71 | nonsel antag count 32 | TAAR1 ant conf 57 | Ga16 ag counter inactive | TAAR1 ag count inactive
C[C@H]1CNC(=O)c2c(C(=O)N3CCN(c4ccccc4)CC3)ncn21	none (no result: OXTR potentiate, OXTR agonist, V1aR counter)
O=C(NCCN1C(=O)S/C(=C\c2ccc(F)cc2)C1=O)c1cccc(S(=O)(=O)N2CCOCC2)c1	TAAR1 antagonist 70 | nonsel antag count 43 | TAAR1 ant conf 60 | Ga16 ag counter 15 | TAAR1 ag count inactive
COc1ccc(CCNC2=C(Cl)C(=O)N(CCc3ccccc3)C2=O)cc1OC	TAAR1 antagonist 73.8 | nonsel antag count 38.1 | TAAR1 ant conf inactive | Ga16 ag counter inactive | TAAR1 ag count inactive
O=C(NCc1ccccc1)C1=C[C@@H](c2coc3ccccc3c2=O)C[C@@H](OCc2ccc(CO)cc2)O1	TAAR1 antagonist 52 | nonsel antag count inactive | TAAR1 ant conf inactive | Ga16 ag counter inactive | TAAR1 ag count inactive
COc1ccc(-c2cc(C(=O)Nc3ccc(S(N)(=O)=O)cc3)c3ccccc3n2)cc1OC	none
O=C1NC[C@@H](CCCCN2C[C@H](Cc3ccc(O)cc3)N(CCC3CCCCC3)C(=O)C2=O)N(CCc2ccc(O)cc2)C1=O	none (no result: OXTR potentiate, OXTR agonist, V1aR counter)
CC1Nc2ncnc(N3CCN(c4ccccc4)CC3)c2N(Cc2ccc(Br)cc2)C1=O (stereo not drawn)	TAAR1 antagonist 57 | nonsel antag count inactive | TAAR1 ant conf inactive | Ga16 ag counter inactive | TAAR1 ag count inactive
COc1ccc(C(=O)N2N=C(c3ccc(NS(C)(=O)=O)cc3)CC2c2cccs2)cc1 (stereo not drawn)	TAAR1 antagonist 59 | nonsel antag count 30 | TAAR1 ant conf inactive | Ga16 ag counter inactive | TAAR1 ag count inactive
C[C@H]1[C@@H](c2ccccc2)Oc2ccc(Cl)cc2S(=O)(=O)N1Cc1cccc(Cl)c1	none (no result: OXTR potentiate, OXTR agonist, V1aR counter)
CCOC(=O)c1ccc(NC(=O)c2cccc(S(=O)(=O)N3CCOCC3)c2)cc1	TAAR1 antagonist 62.2 | nonsel antag count 33.7 | TAAR1 ant conf inactive | Ga16 ag counter 13.8 | TAAR1 ag count inactive
O=C(N/N=C1\C2CN3CCN(C2)CC1(c1ccccc1)C3)c1ccc(F)cc1	none
C/C(=N\NC(=O)c1nnn(-c2nonc2N)c1CN(C)c1ccccc1)c1cccs1	none
COc1cccc(-c2csc(N3CCN(C(=O)Nc4ccccc4OC)CC3)n2)c1	none
Cc1cc(=O)oc2cc(OCC(=O)Nc3ccc(S(=O)(=O)N(C)C)cc3)ccc12	none
Cc1ccccc1N(CC(=O)Nc1ccccc1C(=O)NCc1ccco1)S(=O)(=O)c1ccccc1	TAAR1 antagonist 69 | nonsel antag count 31 | TAAR1 ant conf inactive | Ga16 ag counter inactive | TAAR1 ag count inactive
Brc1ccccc1-c1nc2c3ccccc3ncn2n1	TAAR1 antagonist 52.7 | nonsel antag count inactive | TAAR1 ant conf inactive | Ga16 ag counter inactive | TAAR1 ag count inactive
O=C(NC(=S)Nc1cccc(O)c1)c1ccco1	none
